Test system: MS2 coat protein
Assay: apparent Kd, MS2 coat protein; higher = weaker binding; RNA-MaP array; FMN 200 µM where present
Summary of the method: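 Green signal from SNAP-549-labelled MS2 coat protein was normalised to red-channel RNA signal and to the median Fmax of control clusters. The protein was titrated from 0.7 or 1.5 nM, doubling to 3 µM, without and then with constant ligand, over designs transcribed by stalled E. coli RNA polymerase on Illumina sequencing-chip clusters, in 100 mM Tris-HCl pH 7.5, 80 mM KCl, 4 mM MgCl2, BSA, DTT, yeast tRNA and Tween-20. The apparent Kd is the median of filtered per-cluster binding-curve fits.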

[1] = designed as: ON switch for flavin mononucleotide, no ligand
[2] = ligand present: flavin mononucleotide, designed as: ON switch for flavin mononucleotide
[3] = designed as: OFF switch for flavin mononucleotide, no ligand
[4] = ligand present: flavin mononucleotide, designed as: OFF switch for flavin mononucleotide

Sequence | apparent Kd [1] [µM] | apparent Kd [2] [µM] | apparent Kd [3] [µM] | apparent Kd [4] [µM]
GUUUCUAUAUGUUUUAUUUAACAGUCAGAAGGUGAUACUACGACAUGAGGAUCACCCAUGUAAUUCAAGGAUAUGAACUUAAUC | 1.06 | 0.517 | – | –
UGGAUCAUGGGAGGAUAUCCUCAAGAGACAUGAGGAUCACCCAUGUAUUAUAAGCCGAAAGGCAUGGAGAAGGCCCAUGAUCCU | 0.0503 | 0.019 | – | –
GAGUGGUAGAGAGGAUAUGCAUUGUUAUUAAAUGCAGAAGGUUUUAACAUGAGGAUCACCCAUGUAGGACUAUUCCUGUGUUUC | 0.0155 | 0.0136 | – | –
GGAUCGCGUGUGAGGAUAUGCUCGACCUUGGUCGAGCAGAAGGCACAUGAGGAUCACCCAUGUGACCUCGGUCC | – | – | 0.0876 | 0.451
GGGCGUGAAGGAUAUACAUGAGGAUCACCCAUGUGGGAGGAGAGUGGUGAGGAGGCUGGUAGAAGGUCAGGAUG | – | – | 0.0448 | 0.0368
UGGUACUAGGGAGGAUAUGGGAAGAUACAUGAGGAUCACCCAUGUUUAAGAAUACCGAGAGGCAACUAGAAGGCCCUAGUACCU | 0.192 | 0.0133 | – | –
AUAUAUAGUGUGAGGAUAUGCUGGUCCUUGGAUCAGCAGAAGGCACAUGAGGAUCACCCAUGUAGUUUAUUUUA | – | – | 0.0317 | 0.0767
UUCUUUCCUCAUGUACAUGAGGAACAUGAGGAUCACCCAUGUAGAAGGAUUUCCAUUAAAUUAAAAUAGGAUAUACAUAUAUUU | – | – | 0.0186 | 0.0167
AGCUGUGGCCGAGGAUAUCUAAUAAUCCCAACCGAAAUAUAAUCGGACAUGAGGAUCACCCAUGUAGAGAAGGCGGUCUCAGCA | – | – | 0.143 | 0.307
GCUGUCGCAUGAGGAUAUGGACUGCUUUGCAGUCCAGAAGGCAUGUCAAUAGACAUGAGGAUCACCCAUGUAGUUAAGACAGCA | 0.704 | 0.0424 | – | –
GUGACGAUGUAAGGAUAUGCAGUGGAUAACACUGCAGAAGGUACAUGAGGAUCACCCAUGUAACUCUAAUAAUAAUAACGUCAC | – | – | 0.0121 | 0.017
UGCGUACAAGCGGACAUGAGGAUCACCCAUGUAUUGUUAUGCGAGGAUAUCGGGAAGCAGGAUUCCGAGAAGGUGCGGUGAGCC | 0.0192 | 0.0177 | – | –
CCUUUUGUAUAAGGAUAUGUAACAAGGCGUAGGUGGGUAGGACUUGCGCUUACAGAAGGUAUACAUGAGGAUCACCCAUGUCGA | – | – | 0.0324 | 0.24
ACGUGUUAUACAGGAUAUGUAUAGGAAUAAUCAUACAGUUAUUAAUUAAUGACAGAAGGGUAAACAUGAGGAUCACCCAUGUCA | – | – | 0.546 | 0.39
UUUAACAGAGGAUAUGCGAAUAAAUAAAACUUUUUUUUUUAACAUGAGGAUCACCCAUGUAGAAGGCUGAUUUU | – | – | 0.0457 | 0.0477
ACAUGAGGAUCACCCAUGUAGAAUGAAGAAGGUAGUUACUUGAGACUCACCCAUGUACAUAGGACUAAGGAUAUUCUAAUAAUU | 0.0145 | 0.0085 | – | –
AUGCUUCACACAGGAUAUUACAACAUGAGGAUCACCCAUGUACAUGACAUGAGGAUCACCCAUGUUAAGAAGGGUGUGAAGCAU | – | – | 0.261 | 0.505
GCCUCACAUGAGGAUCACCCAUGUCAGGAUAUCUAAGGCGAAGUGCAAGCACCUCGUGAGAGAAGGGACGUCAA | – | – | 0.0232 | 0.0476
AAACAGGGAGGAUAUACAUAGAUCGUCUAACCUAAUUGGUCACAUGAGGAUCACCCAUGUAGAAGGCCCUUAGG | – | – | 0.0246 | 0.144
CAGCGCUGUCGAGAGGAUAUGCGGUGAUGGACAUGAGGAUCACCCAUGUUAGCGGUAGCAUUACGGUAGAAGGCUCUACAGCUGC | 0.031 | 0.0132 | – | –
GCGGUACAUGAGGAUCACCCAUGUCAGGAUAUCCGCUGUUUGUUAAUAAGCAGGCGGUGGAGAAGGGACUUCGC | – | – | 0.032 | 0.0331
GUGUAGUGAGGAUAUACAUGAGGAUCACCCAUGUGAAUAAGAUAGAAUAAGAUAAAGUGUAGAAGGUAUAGUGU | – | – | 0.0532 | 0.0353
AUACACUUUCGAGGAUAUCGGUGAUAAAUUUUACGAGAAGGCGAUAAAAGAUAUAAUCUUAUAUACAUGAGGAUCACCCAUGUU | 0.0273 | 0.0251 | – | –
GACCGUCACAGUUACCGGUUGAACGAGGAUAUGAUUACUGGGCCUGCACAUGAGGAUCACCCAUGUCAGAAGGCGUUCAGUCCC | – | – | 0.00586 | 0.0189
UUCAGGGAUCAAGGAUAUCUAUAUUCAUGAGGACAUGAGGAUCACCCAUGUUGAUUACCCAUGAGGGAGAAGGUGAACAUGAGG | 0.0442 | 0.0187 | – | –
AUGAGUAAAGCAGGAUAUCUAUUGUCUCUGUAACAUGAGGAUCACCCAUGUAGAGAAGGGCUUAGUCAUACUCUUCGGAGUUGA | – | – | 0.00727 | 0.00955
GGAUCGAUGUAGAAGGCUGUCCUAAAAUAGGACAGAGGAUAUACAUGAGGAUCACCCAUGUACUCCUUUAAAAUGAUCCAAAUA | – | – | 0.00553 | 0.0103
GGGUACAUCGGAGGAUAUCAUGUAAAUACAUGAGGAUCACCCAUGUCGAUGGAGACAUCGGAGAUUUAGAAGGCCGAUGUACCG | 0.158 | 0.201 | – | –

Sequence | apparent Kd [1] [µM] | apparent Kd [2] [µM] | apparent Kd [3] [µM] | apparent Kd [4] [µM]
UUUCGGUGGCUGGAGGAUAUCCUGGUUGUUACAUGAGGAUCACCCAUGUGCCGCGCGGUGCGCUGGGAGAAGGCCGGCGGCCCUU | 0.0377 | 0.0161 | – | –
CUUUAGCUAGGAUAUACAUGAGGAUCACCCAUGUUAGCGGCCAAUUGGACCGCGGGUUGUAGAAGGAGCAUUAA | – | – | 0.0375 | 0.0503
UUAUUUAUGCAAGGAUAUCAAUUAUAUACAAAUCCAACAUGAGGAUCACCCAUGUUUUAUUUUUUUGAGAAGGUGUAUUGUCAG | 0.0362 | 0.0405 | – | –
GCUGUCGCAUGAGGAUAUGGUCAGCUUUGCUGACCAGAAGGCAUGUCAAUAGACAUGAGGAUCACCCAUGUAGUUAAGACAGCA | 0.717 | 0.0492 | – | –
UUUGUUUUGGUAGGAUAUACUUUUAUUUUCUCUUUCCUUACAUGAGGAUCACCCAUGUUUACAUUGUAGAAGGACCACUUUGUU | – | – | 0.0208 | 0.0188
GGAUAGGACAGAGGAUAUACGUGUUAGAGAUACUAGCAAAAUUUCCUCACAUGAGGAUCACCCAUGUAGAAGGCUGUCCUAUCG | – | – | 0.0231 | 0.413
GGACGUCACAUUUACAUGAGGAUCACCCAUGUCUCUUGACAUGAGGAUAUGGAUCCUAAUUGGAUCCAGAAGGCAUGGACGUCC | 1.13 | 0.153 | – | –
GGUGCGAUGUAGAAGGCAGAUCUGAUUCAGAUCUGAGGAUAUACAUGAGGAUCACCCAUGUAAAGGCACCGCACGAGAGUGCAA | – | – | 0.00712 | 0.0113
ACUGCCCGAGAGAAGGGAACAUGAGGAUCACCCAUGUUACCUCACCUGGUGACGGAACUCCAAGUUCAGGAUAUCUCGAACGGU | – | – | 0.00523 | 0.00651
AGCUGUGGCCGAGGAUAUCUAUUAAUCCAAACCGAAAUAUAAUCGGACAUGAGGAUCACCCAUGUAGAGAAGGCGGUCUCAGCA | – | – | 0.072 | 0.0772
UUAUUAAGUGUGAGGAUAUGCUGGUCCUUGGAUCAGCAGAAGGCACAUGAGGAUCACCCAUGUACUUUAUAAAU | – | – | 0.0157 | 0.0466
AAAAAACAAGGAUAUACGCACGAGGAUUGUCUUAAUUUUUGACAUGAGGAUCACCCAUGUAGAAGGUGUUAAAA | – | – | 0.0757 | 0.0792
UAUGUUGUUGUGAGGAUAUACUUAGUUUGACCGUAGUAGAAGGCACAUGAGGAUCACCCAUGUAGAUGUUUGGU | – | – | 0.0158 | 0.0295
UGAUAGGACAGAGGAUAUACGUAUAAUUACCUCUACAUGAGGAUCACCCAUGUAGAAGGCUGUCCUAUCUAAGUCGGAAACGAC | – | – | 0.00599 | 0.00688
ACCUCACAUGAGGAUCACCCAUGUUAGGAUAUCUCGGUGCCCUGCAGGCAGUGGCACCAGAGAAGGAACGUGCA | – | – | 0.0192 | 0.0242
CCCUCAACAUGAGGAUCACCCAUGUAGGAUAUCGCUAUUGUAAUCAUGAAACAUGAUUACAAUAGCGAGAAGGACAUAUGUGGG | – | – | 0.106 | 0.0498
GCACUGGAUGUAGGAUAUCAGGACGAUAAGUCCUGAGAAGGACAUGAGGAUCACCCAUGUGAUAAAACCAGUGCAAAUAAUAUA | – | – | 0.0185 | 0.109
UGAACUAUGUAGAAGGCCCAUAUUUAUACUUAGGGAGGAUAUACAUGAGGAUCACCCAUGUAUAGAGCAAGUGGACUUGUCACU | – | – | 0.0179 | 0.0202
UUAGAUUAUUGAGGAUAUGGAUAUUUUUAUUAACCAGAAGGCAAACUCAACAUGAGGAUCACCCAUGUAUAAAGGGUAUUAGUU | – | – | 0.0956 | 0.0927
GACUUGUCAGGAUAUCUUACAUAAACAUCGUAGUUACAAUUGGAGAAGGGACAUGAGGAUCACCCAUGUUUGGC | – | – | 0.028 | 0.0254
GGGCCCGGUGUGAGGAUAUCGGGUUUGAAAGGGCCCGAGAAGGCACAUGAGGAUCACCCAUGUAAGCCGGGCCC | – | – | 0.0154 | 0.0144
CUCAUGUGAGGAUAUCAGUAGUAAAAAAAUAAAAUUACUACUGAGAAGGCACAUGAGGAUCACCCAUGUGUCUU | – | – | 0.0163 | 0.0317
GCAUGCAAGUAGAAGGACGGAUAUUUUGAAAACGUAGGAUAUACAGAAUCAUAUCCACAAGGUAACAUGAGGAUCACCCAUGUA | – | – | 0.0105 | 0.00958
GUCAGCUCGUGAGGAUAUACAUGUGCUGGAGACAGCAUUAAAUAAUUCACAUGAGGAUCACCCAUGUAGAAGGCACGAGCUGAU | – | – | 0.0178 | 0.0388
CCAGAGGUCACAGGAUAUGACUUGUCCAAUUAGUCAGAAGGGUGAAUCACAUUAUGUAUACAUGAGGAUCACCCAUGUCCUACG | 0.214 | 1.04 | – | –
AGAAACUACGAGAAGGACAUGUGGUCCUUCAGUUACAUGAGGAUCACCCAUGUAGGAUAUCGUAGUUUCAGGAUCGUGAGAUCA | – | – | 0.0408 | 0.0123
UGUCGGAGCAGAGGAUAUUACAUGAGGAUCACCCAUGUAUGAACCAAUAGCUGGAAACAGCACUGUAAGAAGGCUGCUCCGACA | – | – | 0.00867 | 0.0962

From the EternaBench riboswitch data
